Assay results of several laboratories.
Compare with care: the assays were run in different laboratories.
USP5: Ubiquitin carboxyl-terminal hydrolase 5 (USP5, Homo sapiens, UniProt P45974)
MAP4K3: Mitogen-activated protein kinase kinase kinase kinase 3 (MAP4K3, Homo sapiens, UniProt Q8IVH8)
TACR3: Neuromedin-K receptor (TACR3, Homo sapiens, UniProt P29371)
ADORA1: Adenosine receptor A1 (ADORA1, Homo sapiens, UniProt P30542)

| SMILES | target | read-out | mode | technique | concentration | inhibition [%] |
| --- | --- | --- | --- | --- | --- | --- |
| Cn1cc(-c2cc(F)cc(N3CCn4c(cc5c4CCCC5)C3=O)c2CO)cc(Nc2ccc(N3CCN(C4COC4)CC3)cn2)c1=O | Inhibitor of nuclear factor kappa-B kinase subunit alpha (CHUK, Homo sapiens, UniProt O15111) | enzyme activity | inhibitor | – | 0.1 µM | 14 |
| CN(C)C(=O)COC(=O)Cc1ccc(OC(=O)c2ccc(NC(=N)N)cc2)cc1 | USP5 | enzyme activity | inhibitor | – | 10 µM | 1 |
| C#Cc1n[nH]c2c(-c3cn([C@@H](C)c4ccccc4)c(=O)[nH]c3=O)cc(F)cc12 | MAP4K3 | enzyme activity | inhibitor | – | 0.1 µM | -1.9 |
| CCN(CC)CCCC[C@H](NC(=O)[C@H](CC(C)C)NC(=O)[C@H](C)NC(=O)[C@H](Cc1ccccc1)NC(=O)c1ccc(C(C)(C)C)cc1)C(=O)N[C@@H](CO)C(=O)OC | TACR3 | ligand displacement | – | radioligand | 10 µM | 8 |
| N=C(N)c1ccc2cc(OC(=O)c3ccc(N=C(N)N)cc3)ccc2c1 | USP5 | enzyme activity | inhibitor | – | 10 µM | 0 |
| C#Cc1n[nH]c2c(-c3cn([C@@H](C)c4ccccn4)c(=O)[nH]c3=O)cc(F)cc12 | MAP4K3 | enzyme activity | inhibitor | – | 0.1 µM | -2.5 |
| CCCCSC[C@@]12C[C@@H]1[C@@H](n1cnc3c(NC(C4CCCC4)C4CCCC4)nc(Cl)nc31)[C@H](O)[C@@H]2O | ADORA1 | ligand displacement | – | radioligand | 10 µM | -1 |
| CNC(=O)[C@H](Cc1ccccc1)NC(=O)[C@H](CC(C)C)[C@H](CSc1cccs1)C(=O)NO | Matrilysin (MMP7, Homo sapiens, UniProt P09237) | enzyme activity | inhibitor | – | 100 pM | 4 |
| c1ccc(C(NCCNC(c2ccccc2)c2ccccc2)c2ccccc2)cc1 | TACR3 | cell-free assay | – | – | 10 µM | 61 |
| CN(CCN1CCC(OC(=O)Nc2ccccc2-c2ccccc2)CC1)C(=O)c1ccc(CN2CCC(C(N)=O)CC2)cc1 | TACR3 | ligand displacement | – | radioligand | 1 µM | 1 |
| OC[C@@]12C[C@@H]1[C@@H](n1cnc3c(NC(C4CCCC4)C4CCCC4)nc(Cl)cc31)[C@H](O)[C@@H]2O | ADORA1 | ligand displacement | – | radioligand | 10 µM | 11 |
| C[C@H](C(=O)N[C@H]1COc2ccccc2[C@@H]1S(C)(=O)=O)c1ccc(F)cc1 | TACR3 | cell-free assay | – | – | 10 µM | -11 |
| COCCN(CCOC)C(=O)[C@@]12C[C@@H]1[C@@H](n1cnc3c(NC(C4CC4)C4CC4)nc(Cl)nc31)[C@H](O)[C@@H]2O | ADORA1 | ligand displacement | – | radioligand | 10 µM | 34 |
| COc1cc(Nc2ncc(F)c(Nc3ccc4c(n3)NC(=O)C(C)(C)O4)n2)cc(OC)c1OC | MAP4K3 | binding | – | competition with immobilised ligand | 10 µM | 52 |
| CCOC(=O)c1ccc(OC(=O)CCCCCNC(=N)N)cc1 | USP5 | enzyme activity | inhibitor | – | 10 µM | 1 |
